This note sets out measurements from ChEMBL document CHEMBL1125911, “Synthesis and biological activity of new HMG-CoA reductase inhibitors. 3. Lactones of 6-phenoxy-3,5-dihydroxyhexanoic acids” (J Med Chem, 1991).

One may read the IC50 as the concentration that inhibits the measured activity by half. A low value points to higher potency. The term inhibition denotes the share of the control response that was lost under treatment.

Test [1] deals with Oryctolagus cuniculus. Kind of test: Tested in vivo for hypocholesterolemic activity by measuring its ability to decrease serum total cholesterol, after oral administration of 50 mg/kg body wt. per day in normolipidemic NZW rabbits. In kind it is functional. The gist of the method: (§1)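 NZW rabbits (n = 5 or 6) dosed orally daily for 10 days. Serum total cholesterol reported as % change versus control. For 20 mg/kg, that dose was given on days 11-20 after 10 mg/kg, with the value read on day 20. Error given as SEM.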

For test [2], the species on record is Rattus norvegicus. Kind of test: Potency relative to mevinolin was determined with respect to IC50. […]. In kind it is functional.
Test [3] concerns Rattus norvegicus. Put plainly: In vivo inhibition of hepatic cholesterol de novo synthesis in rat after oral administration of 5 mg/kg dose. Type of test: functional.
In test [4] the target is T1, 3-hydroxy-3-methylglutaryl-coenzyme A reductase (Rattus norvegicus, UniProt P51639).
T1 sequence (P51639 whole entry): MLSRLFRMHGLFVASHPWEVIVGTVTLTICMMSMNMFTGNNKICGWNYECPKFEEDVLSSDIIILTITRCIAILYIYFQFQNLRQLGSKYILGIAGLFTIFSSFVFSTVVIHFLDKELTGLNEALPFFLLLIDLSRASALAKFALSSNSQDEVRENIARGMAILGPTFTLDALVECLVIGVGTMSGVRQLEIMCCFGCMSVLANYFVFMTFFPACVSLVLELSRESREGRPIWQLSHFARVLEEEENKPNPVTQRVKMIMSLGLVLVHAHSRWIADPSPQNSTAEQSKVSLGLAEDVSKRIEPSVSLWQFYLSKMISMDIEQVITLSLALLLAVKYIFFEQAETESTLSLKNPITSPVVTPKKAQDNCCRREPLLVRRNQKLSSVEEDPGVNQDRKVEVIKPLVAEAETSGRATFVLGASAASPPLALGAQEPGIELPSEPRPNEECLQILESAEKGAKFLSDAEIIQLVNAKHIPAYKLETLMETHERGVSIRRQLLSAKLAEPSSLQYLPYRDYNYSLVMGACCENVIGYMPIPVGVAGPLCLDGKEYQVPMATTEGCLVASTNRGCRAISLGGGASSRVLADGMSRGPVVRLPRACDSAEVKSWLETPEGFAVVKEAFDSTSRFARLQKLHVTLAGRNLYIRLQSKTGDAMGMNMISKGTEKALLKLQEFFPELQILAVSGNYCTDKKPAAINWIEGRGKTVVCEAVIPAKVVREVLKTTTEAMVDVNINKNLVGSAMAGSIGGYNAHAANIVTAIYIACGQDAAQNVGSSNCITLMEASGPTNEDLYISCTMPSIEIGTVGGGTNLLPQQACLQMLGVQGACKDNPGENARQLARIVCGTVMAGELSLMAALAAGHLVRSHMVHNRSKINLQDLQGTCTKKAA
Kind of test: In vitro inhibition of solubilized HMG-CoA reductase in rat liver.

Test [5] relates to Rattus norvegicus. Kind of test: Compound was tested for effect on liver weight after oral administration of 100 mg/kg in male rats. In kind it is functional. The gist of the method:
(§2)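 Male HOE:WISKf (SPF 71) rats, initial body weight over 180 g, n = 10 per group, dosed once daily in the morning by gavage in polyethylene glycol 400 for 7 days; controls received vehicle. Fasted after last dose, bled retroorbitally 24 h later under mild ether. Liver and body weight recorded. Pooled group serum was ultracentrifuged into VLDL (<1.006), LDL (1.006-1.04) and HDL (1.04-1.21). Values are % change versus control.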

In test [6] the test system is Rattus norvegicus. Kind of test: Compound was tested for effect on serum VLDL after oral administration of 100 mg/kg in male rats. In kind it is functional. The gist of the method: as §2
The test system of test [7] is Rattus norvegicus. Kind of test: Compound was tested for effect on body weight after oral administration of 100 mg/kg in male rats. Type of test: functional. Summed up:
as §2

The subject of test [8] is Rattus norvegicus. Put plainly: Compound was tested for effect on serum LDL after oral administration of 100 mg/kg in male rats. Type of test: functional. The gist of the method: as §2
In test [9] the test system is Rattus norvegicus. Kind of test: Compound was tested for effect on serum HDL after oral administration of 100 mg/kg in male rats. In kind it is functional. The gist of the method: as §2
For test [10], the species on record is Sus scrofa. Put plainly: In vitro inhibition of Cu2+ catalyzed LDL oxidation. In kind it is functional. Summed up: (§3)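 Porcine plasma LDL isolated by sequential ultracentrifugation (density 1.019-1.063 g/mL), dialysed against PBS pH 7.4, then diluted to 0.1 mg/mL protein. Preincubated 1 h at 37 °C under N2 with compound in ethanol. Oxidised with 5 μM Cu2+ for 2 h at 37 °C in air. Fluorescence read at ex 365/em 430 nm.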

For test [11], the species on record is Rattus norvegicus. Kind of test: In vitro inhibition of microsomal lipid peroxidation at 10e-5 M conc. In kind it is functional. The gist of the method: (§4)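 Rat liver microsomes in 50 mM Tris-HCl pH 7.4 with 100 mM KCl and 6.0 mM MgCl2, final protein 0.4 mg/mL. Peroxidation was started with ADP (2 mM)/FeCl3 (10 μM) plus an NADPH-regenerating system. Incubation 30 min at 37 °C with shaking. Thiobarbituric acid reactive substances were read at 535 nm.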

For test [12], the species on record is Sus scrofa. Put plainly: Compound was tested for inhibition of Cu2+ catalyzed LDL oxidation and the potency relative to terbufucine was determined. In kind it is functional. The gist of the method:
as §3

The species named for test [13] is Rattus norvegicus. Kind of test: Compound was tested for inhibition of microsomal lipid peroxidation and the potency relative to terbufucine was determined. Type of test: functional. Summed up: as §4
The species entered for test [14] is Rattus norvegicus. Kind of test: In vitro inhibition of microsomal lipid peroxidation. Type of test: functional. The gist of the method:
as §4

Test [15] addresses T2, 3-hydroxy-3-methylglutaryl-coenzyme A reductase (Homo sapiens, UniProt P04035).
T2 sequence (P04035 whole entry): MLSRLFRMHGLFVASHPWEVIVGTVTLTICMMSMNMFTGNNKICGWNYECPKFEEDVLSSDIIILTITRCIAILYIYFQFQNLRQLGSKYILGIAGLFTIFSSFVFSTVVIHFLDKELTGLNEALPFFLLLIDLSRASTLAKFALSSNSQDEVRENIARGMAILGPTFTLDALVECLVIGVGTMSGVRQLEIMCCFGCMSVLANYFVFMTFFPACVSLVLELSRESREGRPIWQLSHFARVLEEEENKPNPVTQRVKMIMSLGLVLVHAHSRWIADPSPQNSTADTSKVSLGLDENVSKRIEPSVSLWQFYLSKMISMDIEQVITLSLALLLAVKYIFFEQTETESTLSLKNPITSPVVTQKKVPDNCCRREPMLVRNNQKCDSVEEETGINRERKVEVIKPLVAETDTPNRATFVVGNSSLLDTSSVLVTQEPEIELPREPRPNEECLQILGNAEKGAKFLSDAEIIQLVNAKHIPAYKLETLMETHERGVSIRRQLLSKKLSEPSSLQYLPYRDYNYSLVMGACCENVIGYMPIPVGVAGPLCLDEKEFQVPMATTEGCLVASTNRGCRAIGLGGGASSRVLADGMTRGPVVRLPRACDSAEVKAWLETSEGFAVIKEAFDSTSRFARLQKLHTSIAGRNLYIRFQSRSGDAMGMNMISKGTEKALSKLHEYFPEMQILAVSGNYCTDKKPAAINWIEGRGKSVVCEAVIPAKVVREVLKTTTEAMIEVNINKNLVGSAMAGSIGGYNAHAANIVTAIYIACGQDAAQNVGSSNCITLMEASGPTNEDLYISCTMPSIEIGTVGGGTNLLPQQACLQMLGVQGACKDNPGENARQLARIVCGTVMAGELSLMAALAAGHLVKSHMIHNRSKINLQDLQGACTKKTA
Put plainly: Inhibition of the incorporation of sodium [14C]acetate into cholesterol in HEP G2 cells. In kind it is functional, cell-based, HepG2.

Test [16] deals with T3, 3-hydroxy-3-methylglutaryl-coenzyme A reductase (Homo sapiens) (UniProt P04035).
T3 sequence (whole entry): T2 sequence (P04035 whole entry)
Put plainly: (§5) Inhibition of HMG-CoA reductase compared to mevinolin. Type of test: functional. The gist of the method: (§6)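 Solubilized, partially purified rat liver HMG-CoA reductase. IC50 from four or five inhibitor concentrations. Relative potency compared IC50 with mevinolin (set to 100), corrected for molecular weight.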

In test [17] the target is T1, 3-hydroxy-3-methylglutaryl-coenzyme A reductase. Kind of test: In vitro inhibition of HMG-CoA reductase in solubilized rat liver.
The species named for test [18] is Sus scrofa. Kind of test: In vitro inhibition of Cu2+ catalyzed LDL oxidation at 10e-5 M conc. In kind it is functional. The gist of the method: as §3
The subject of test [19] is Oryctolagus cuniculus. Kind of test: Tested in vivo for hypocholesterolemic activity by measuring its ability to decrease serum total cholesterol, after oral administration of 5 mg/kg body wt. per day in normolipidemic NZW rabbits. Type of test: functional. Summed up: as §1
The subject of test [20] is Canis familiaris. Kind of test: Tested in vivo for hypocholesterolemic activity by measuring its ability to decrease serum LDL-cholesterol, after oral administration of 25 mg/kg per day for 14 days in male Beagle dogs. Type of test: functional, Canis lupus familiaris. The gist of the method: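 Male beagle dogs (n = 4) given neat compound in gelatine capsules daily at 3:00 p.m.; controls received empty capsules. After an overnight fast, venous blood was drawn at 8:00 a.m. Serum lipoproteins were separated by ultracentrifugation (densities 1.006/1.063/1.21). LDL-cholesterol reported as % change versus control.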

In test [21] the target is T4, 3-hydroxy-3-methylglutaryl-coenzyme A reductase (Rattus norvegicus) (UniProt P51639).
T4 sequence (whole entry): T1 sequence (P51639 whole entry)
The description is as §5. The gist of the method:
as §6

Turning to `O=C1C[C@H](O)CC(COc2c(Cl)cc(Cl)cc2CC2CCCCC2)O1` (stereo not given in full), the Change in test [1] was -11%. The same compound displayed a Relative potency in test [2] of 74. This compound also yielded a Cholesterol in test [3] of 36.4%.

The compound `Cc1c(CCC(O)C[C@@H](O)CC(=O)O)c(-c2ccc(F)cc2)cn1-c1ccccc1` (stereo not given in full) came in with an IC50 in test [4] of 35 nM.

In the case of `CCOC(=O)C(C)(C)Oc1ccc(Cl)cc1` [CLOFIBRATE], the Change in [5] was 15%; in [6], -40%; in test [7], 8%; in [8], -19%; in test [9], -29%.

Turning to `CC(=O)Oc1c(-c2ccc(F)cc2)c(C(C)C)c(O)c(C(C)C)c1C(C)C`, the IC50 in test [10] stood at 150 nM; in [14], 2800 nM. Further, the inhibition in test [11] amounted to 98%. For the same compound, the figures for the Relative potency in test [12] and in test [13] were 73 and 4, respectively.

`O=C1C[C@H](O)CC(COc2c(Cl)cc(Cl)cc2C(c2ccc(F)cc2)c2ccc(F)cc2)O1` (stereo not given in full) showed a Relative potency in [2] of 40. The compound further showed a Cholesterol in test [3] of 65.6%.

Turning to `CC(C)c1cc(Sc2ccc(F)cc2)cc(-c2ccc(F)cc2)c1OCC(O)C[C@@H](O)CC(=O)[O-].[Na+]` (stereo not given in full), the IC50 was 0.5 nM in test [15], 6 nM in test [17] and more than 10000 nM in test [10]. The figures for the Relative potency in [16], in test [12] and in test [13] were 10000, 0.1 and less than 0.1, respectively. This compound had an inhibition at 10 µM in test [18] of 41%. The same compound showed an inhibition in [11] of less than 10%. The Change in test [19] is given as -46%.

For `CC(=O)Oc1c(C(C)C)c(-c2ccc(F)cc2)c(O)c(C(C)C)c1C(C)C`, the inhibition in test [11] came to 83%. Further, the Relative potency in test [13] worked out at 2. Further, the half-maximal inhibitory concentration (IC50) in test [14] is 4800 nM.

In test [4], `Cc1cc(-c2ccccc2)nc(-c2ccc(F)cc2)c1/C=C/[C@@H](O)C[C@@H](O)CC(=O)O` yielded an IC50 of 38 nM.

`CC(C)c1cc(-c2ccc(F)cc2)cc(-c2ccc(F)cc2)c1OCC(O)C[C@@H](O)CC(=O)[O-].[Na+]` (stereo not given in full): the Change in test [20] is 3%. Besides, the IC50 amounted to 55 nM in test [15] and 17 nM in [17]. For the same compound, the values for the Relative potency in [16] and in test [21] were 90 and 43, respectively.

The compound `O=C(O)C[C@H](O)C[C@H](O)/C=C/c1c(Cl)cc(Cl)cc1-c1ccc(F)cc1` had an IC50 in test [4] of 4.5 nM.
